Measured values taken from ChEMBL document CHEMBL4396949, “Anti-cancer potential of novel glycosylated 1,4-substituted triazolylchalcone derivatives” (Bioorg Med Chem Lett, 2019).

Legend:
[1] = Selectivity index, ratio of LD50 for human WI38 cells to LD50 for human MCF7 cells; assay type: toxicity; conditions: WI38 cells and MCF7 cells, read-out: Selectivity Index
In short: (§1)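 MTT cytotoxicity after exposure to […] in MDA-MB-468, MCF-7 and WI-38 fibroblasts; LD50 determined per line; selectivity index calculated as WI-38 LD50 divided by cancer-cell LD50.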

[2] = Selectivity index, ratio of LD50 for human WI38 cells to LD50 for human MDA-MB-468 cells; assay type: toxicity; conditions: WI38 cells and MDA-MB-468 cells, read-out: Selectivity Index; in short: as §1
[3] = tested on: MCF7; assay: Antiproliferative activity against human MCF7 cells incubated for 24 hrs by MTT assay; assay type: functional; conditions: MCF7, 24 h, read-out: LD50 (the source's name)
In short: (§2)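 Cells exposed to compounds at […]; viability read by MTT assay. LD50 derived from concentration-response. MDA-MB-468: triple-negative (ER-, PR-, HER2-) breast cancer. MCF-7: ER+, PR+, HER2- breast cancer. WI-38: non-cancerous lung fibroblasts. Selectivity index taken as WI-38 LD50 divided by cancer-cell LD50.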

[4] = Antiproliferative activity against human WI38 cells incubated for 24 hrs by MTT assay; assay type: cell-based, WI-38; conditions: read-out: LD50; in short: as §2
[5] = tested on: MDA-MB-468; assay: Antiproliferative activity against human MDA-MB-468 cells incubated for 24 hrs by MTT assay; assay type: functional; conditions: MDA-MB-468, 24 h, read-out: LD50 (the source's name); in short: as §2

Row | SMILES | selectivity ratio [1] | selectivity ratio [2] | CC50 [3] | CC50 at 24 h [4] | CC50 [5]
1 | COc1ccc(/C=C/C(=O)c2ccc(OCc3cn([C@@H]4O[C@H](CO)[C@@H](O)[C@H](O)[C@H]4O)nn3)cc2)cc1OC | 0.83 | 1.08 | 115 µM | 95 µM | 88 µM
2 | O=C(/C=C/c1ccc(OCc2ccccc2)cc1)c1ccc(OCc2cn([C@@H]3O[C@H](CO)[C@@H](O)[C@H](O)[C@H]3O)nn2)cc1 | 0.86 | 1.19 | 79 µM | 68 µM | 57 µM
3 | CCOc1ccc(/C=C/C(=O)c2ccc(OCc3cn([C@@H]4O[C@H](CO)[C@@H](O)[C@H](O)[C@H]4O)nn3)cc2)cc1 | 1.15 | 1.05 | 68 µM | 78 µM | 74 µM
4 | COc1cc(/C=C/C(=O)c2cc(OC)c(OC)c(OC)c2)ccc1OCc1cn([C@@H]2O[C@H](CO)[C@@H](O)[C@H](O)[C@H]2O)nn1 | 0.77 | 0.92 | 87 µM | 67 µM | 73 µM
5 | O=C(/C=C/c1cccc([N+](=O)[O-])c1)c1ccc(OCc2cn([C@@H]3O[C@H](CO)[C@@H](O)[C@H](O)[C@H]3O)nn2)cc1 | 1.17 | 1.07 | 59 µM | 69 µM | 64 µM
6 | COc1ccc(/C=C/C(=O)c2ccc(OCc3cn([C@@H]4O[C@H](CO)[C@@H](O)[C@H](O)[C@H]4O)nn3)cc2)cc1OCc1ccccc1 | 1.25 | 1.64 | 84 µM | 105 µM | 64 µM
7 | O=C(/C=C/c1ccc([N+](=O)[O-])cc1)c1ccc(OCc2cn([C@@H]3O[C@H](CO)[C@@H](O)[C@H](O)[C@H]3O)nn2)cc1 | 1.19 | 1.49 | 54 µM | 64 µM | 43 µM
8 | O=C(/C=C/c1ccccc1Cl)c1ccc(OCc2cn([C@@H]3O[C@H](CO)[C@@H](O)[C@H](O)[C@H]3O)nn2)cc1 | 0.94 | 1.06 | 72 µM | 68 µM | 64 µM
9 | COc1cc(/C=C/C(=O)c2ccc([N+](=O)[O-])cc2)ccc1OCc1cn([C@@H]2O[C@H](CO)[C@@H](O)[C@H](O)[C@H]2O)nn1 | 0.99 | 1.02 | 76 µM | 75 µM | 68 µM
10 | O=C(/C=C/c1cc(Cl)cc(Cl)c1)c1ccc(OCc2cn([C@@H]3O[C@H](CO)[C@@H](O)[C@H](O)[C@H]3O)nn2)cc1 | 0.86 | 1.03 | 74 µM | 64 µM | 62 µM
11 | COc1cc(/C=C/C(=O)c2ccc(OCc3cn([C@@H]4O[C@H](CO)[C@@H](O)[C@H](O)[C@H]4O)nn3)cc2)cc(OC)c1 | 0.72 | 1.56 | 72 µM | 52 µM | 33 µM
12 | COc1cc(/C=C/C(=O)c2ccc(C#N)cc2)ccc1OCc1cn([C@@H]2O[C@H](CO)[C@@H](O)[C@H](O)[C@H]2O)nn1 | 1.13 | 1.07 | 78 µM | 88 µM | 82 µM
13 | CC(=O)O[C@H]1C(=O)[C@@]2(C)[C@H]([C@H](OC(=O)c3ccccc3)[C@]3(O)C[C@H](OC(=O)[C@H](O)[C@@H](NC(=O)c4ccccc4)c4ccccc4)C(C)=C1C3(C)C)[C@]1(OC(C)=O)CO[C@@H]1C[C@@H]2O [PACLITAXEL] | 1.2 | 1.29 | 29 µM | 35 µM | 27 µM
14 | O=C(/C=C/c1ccc(Cl)c(Cl)c1)c1ccc(OCc2cn([C@@H]3O[C@H](CO)[C@@H](O)[C@H](O)[C@H]3O)nn2)cc1 | 0.85 | 0.93 | 65 µM | 55 µM | 59 µM
15 | COc1cc(/C=C/C(=O)c2ccc(Br)cc2)ccc1OCc1cn([C@@H]2O[C@H](CO)[C@@H](O)[C@H](O)[C@H]2O)nn1 | 0.9 | 1.37 | 99 µM | 89 µM | 65 µM
16 | COc1cccc(/C=C/C(=O)c2ccc(OCc3cn([C@@H]4O[C@H](CO)[C@@H](O)[C@H](O)[C@H]4O)nn3)cc2)c1 | 1.16 | 0.94 | 63 µM | 73 µM | 77 µM
17 | COc1cc(/C=C/C(=O)c2ccccc2)ccc1OCc1cn([C@@H]2O[C@H](CO)[C@@H](O)[C@H](O)[C@H]2O)nn1 | 0.8 | 1.1 | 123 µM | 98 µM | 89 µM
18 | COc1ccc(C(=O)/C=C/c2ccc(OCc3cn([C@@H]4O[C@H](CO)[C@@H](O)[C@H](O)[C@H]4O)nn3)c(OC)c2)cc1OC | 1.45 | 1.43 | 66 µM | 96 µM | 67 µM
19 | COc1cc([C@@H]2c3cc4c(cc3[C@@H](O[C@@H]3O[C@@H]5CO[C@@H](C)O[C@H]5[C@H](O)[C@H]3O)[C@H]3COC(=O)[C@H]23)OCO4)cc(OC)c1O [ETOPOSIDE] | 0.95 | 1.06 | 38 µM | 36 µM | 34 µM
20 | COc1cc(/C=C/C(=O)c2ccc(OCc3cn([C@@H]4O[C@H](CO)[C@@H](O)[C@H](O)[C@H]4O)nn3)cc2)cc(OC)c1OC | 0.64 | 1.06 | 84 µM | 54 µM | 51 µM
21 | COc1ccc(/C=C/C(=O)c2ccc(OCc3cn([C@@H]4O[C@H](CO)[C@@H](O)[C@H](O)[C@H]4O)nn3)cc2)cc1 | 1.36 | 1.84 | 53 µM | 72 µM | 39 µM
22 | COc1ccccc1/C=C/C(=O)c1ccc(OCc2cn([C@@H]3O[C@H](CO)[C@@H](O)[C@H](O)[C@H]3O)nn2)cc1 | 1.06 | 1.3 | 97 µM | 103 µM | 79 µM
